Measured values: article PMC6460380 (Heliyon, 2019)
Counter-ions that a name gives are not always drawn.

Experiments:
[1] = tested on: GST enzyme isolated from blueberry fruits (Vaccinium arctostaphylos L.); test: In vitro inhibition of purified blueberry fruit GST by pesticides; assay type: biochemical; settings: for Ki: Lineweaver-Burk graphs, 1/V versus 1/[GSH]; for Ki / Inhibition type: GSH as substrate; for Inhibition type: from Lineweaver-Burk graphs; for IC50: from activity (%) - pesticide concentration graphs, minimum five concentrations
Procedure, shortened: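 GST purified from ripe berries (stored at -20 °C). The 1 mL assay used 0.1 M K-phosphate pH 7.0, CDNB (25 mM stock in ethanol) and GSH (20 mM stock). It was started with enzyme and absorbance was read for 3 min. Pesticides were tested at ≥5 concentrations against a no-pesticide control set as 100%. Ki and inhibition type came from 1/V versus 1/[GSH] plots.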

[2] = tested on: GST enzyme isolated from blueberry fruits (Vaccinium arctostaphylos L.); test: Kinetic studies of purified blueberry fruit GST with substrates CDNB and GSH; assay type: biochemical; settings: CDNB 0.05-1.6 mM at fixed GSH 20 mM; GSH 0.05-1.6 mM at fixed CDNB 25 mM
Procedure, shortened: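 The enzyme was blueberry GST purified by Sephadex G-100 gel filtration then GSH-agarose affinity chromatography with GSH gradient elution. Reactions were 1 mL in 0.1 M K-phosphate buffer pH 7.0, with one substrate varied and the other held fixed. The reaction was started by rapid enzyme addition and absorbance was followed spectrophotometrically for 3 min.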

Compound | Ki [1] | Inhibition type [1] | IC50 [1] | Inhibition of GST enzyme activity in vitro (in words) [1] | Vmax [2]
CC(=NC#N)N(C)Cc1ccc(Cl)nc1 [Acetamiprid, N - [(6-chloro-3-pyridyl)methyl] -N′-cyano-N-methyl-acetamidine] | 1560 ± 733 µM | competitive | 4100 µM | inhibited | –
O=[N+]([O-])NC1=NCCN1Cc1ccc(Cl)nc1 [Imidacloprid, N-{1 - [(6-Chloro-3-pyridyl)methyl] -4,5-dihydroimidazol-2-yl} nitramide] | 630 ± 283 µM | – | 490 µM | inhibited | –
(R) -2- [4- (6-chloro-1,3-benzoxazol-2-yloxy) phenoxy] propionic acid [Fenoxaprop-p-ethyl] | 133 µM | competitive | 230 µM | inhibited | –
O=C(O)COc1ccc(Cl)cc1Cl [2,4 Dichlorophenoxy acetic acid] | 188 ± 85 µM | competitive | 460 µM | inhibited | –
COP(=O)(OC)OC=C(Cl)Cl [Dichlorvos, 2,2-dichlorovinyl dimethyl phosphate] | 17.5 ± 5 µM | – | 24 µM | inhibited | –
CC1(C)C(C=C(Cl)Cl)C1C(=O)OC(C#N)c1cccc(Oc2ccccc2)c1 (centres unmarked) [Cypermethrin, [Cyano-(3-phenoxyphenyl)methyl] 3-(2,2-dichloroethenyl) -2,2-dimethylcyclopropane-1-carboxylate] | 310 ± 88 µM | – | 320 µM | inhibited | –
g-glu-cys-gly [GSH] | – | – | – | – | 0.048 EU/ml
O=C(O)CNCP(=O)(O)O [Glifosat- izopropilamine salt, glyphosate isopropylamine salt] | 266 ± 100 µM | competitive | 160 µM | inhibited | –
